Only some compounds are listed: those with a hit (about 1.2% of all), similar ones and a draw of the others.
GalR3 antag: antagonists of human GalR3 | HEK293 GalR3-CNG cAMP membrane potential fluorescence; galR3 body fused to GalR1 C-terminus | inhibition, % at 3 µM | 360,000 compounds, 0.44% hits | AID 651719;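 active = inhibition above the screen-wide average plus 3 SD, cut at about 13% in these data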;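 note: forskolin and galanin both at EC90 stimulate the cells; cAMP rise reported by CNG channel membrane potential dye signal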
Target sequence (O60755 1-299 limits assumed): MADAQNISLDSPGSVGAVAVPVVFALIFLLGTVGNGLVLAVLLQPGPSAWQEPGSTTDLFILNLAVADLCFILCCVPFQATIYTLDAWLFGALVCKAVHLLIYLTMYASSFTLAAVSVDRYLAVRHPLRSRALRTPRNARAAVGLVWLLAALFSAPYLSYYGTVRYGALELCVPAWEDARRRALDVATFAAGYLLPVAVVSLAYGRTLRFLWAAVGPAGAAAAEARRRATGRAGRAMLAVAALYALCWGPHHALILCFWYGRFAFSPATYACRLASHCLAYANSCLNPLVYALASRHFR
ASAP1 inh: inhibitors of human ASAP1 ArfGAP activity | ASAP1-stimulated ARF1 GTP hydrolysis, GDP FP detection | inhibition, % at 16.5 µM | 360,000 compounds, 0.19% hits | AID 624377; in the data active = inhibition above about 25%
Rin1 Abl inh: inhibitors of human Rin1-Abl protein interaction; TR-FRET Rin1/Abl binding, biochemical; inhibition, % at 7.35 µM; 360,000 compounds, 0.4% hits; AID 588664; in the data active = inhibition above about 5%, passing the limit was not always enough
ARFGAP1 inh: inhibits rat ARF GTPase activating protein 1 | 360,000 compounds, 0.26% hits | AID 651572 | inhibition, % at 16.5 µM | Q62848 | Arfgap1-stimulated ARF1 GTP hydrolysis, GDP FP detection;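 active = inhibition above a per-plate limit, mean inhibition of low control wells plus 3 SD, cut at about 25% in these data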
Target sequence (Q62848 1-136 limits assumed): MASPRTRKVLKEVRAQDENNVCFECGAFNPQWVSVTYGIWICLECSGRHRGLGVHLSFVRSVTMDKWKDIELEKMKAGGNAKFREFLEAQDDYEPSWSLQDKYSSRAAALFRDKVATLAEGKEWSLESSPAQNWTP
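System: truncated rat Arfgap1 GAP domain / Benchmarks: high control wells lacking Arfgap1, low control full reaction with DMSO / Times: compound-enzyme preincubation 20 min, reaction 120 min, detection 60 min, 25 °C / Repeats: one replicate per compound / Also added: human ARF1(Δ1-17)-GTP substrate / Measured by: Tracer-displacement fluorescence polarization with EDTA stop, 620/688 nm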
Rin1-Abl confirm: confirmation of inhibitors of human Rin1-Abl interaction | shares compounds with Rin1 Abl inh | TR-FRET Rin1-Abl binding, purified proteins | inhibition, % at 7.35 µM | 1,300 compounds, 49% hits | AID 602124
GFP quench-1: GFP fluorescence interference artifact | inhibition, % at 6.75 µM | inhibitors/quenchers counterscreen | 1,300 compounds, 8.5% hits | shares compounds with Rin1 Abl inh | AID 602125;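 note: ABL1-eGFP fusion protein alone without its partner RIN1-SBP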
GFP quench dose: GFP fluorescence interference dose response. shares compounds with Rin1 Abl inh. GFP fluorescence interference/quenching counterscreen. IC50, µM. 230 tested, under 10 active. AID 602182; call rule not given here;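 note: ABL1-eGFP fusion protein alone without its RIN1 binding partner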
GFP quench-2: quenches GFP fluorescence in Rin1-Abl counterscreen. shares compounds with Rin1 Abl inh. GFP fluorescence quenching counterscreen, biochemical. IC50, µM. 25 tested, under 10 active. AID 602397; call rule not given here
Of the large screens only hits and unclear results are named; the others gave an inactive call (follow-up assays come after a bar, where shown). Cut-off read from the data, not from the text of the source, unless noted: active = inhibition above about 6.5%; inactive = the rest.

O=C(C(=O)N1CCC(CNS(=O)(=O)c2ccc(F)c(F)c2)CC1)c1cc2ccccc2o1	none (no result: Rin1 Abl inh)
Cc1ccc(C(=O)Nc2ccc(O)cc2C(=O)O)cc1	Rin1 Abl inh 11 | Rin1-Abl confirm 13 | GFP quench-1 inactive
COc1ccc(CCNc2cc(=O)[nH]c(N)n2)cc1	Rin1 Abl inh 23.9 (no result: GalR3 antag, ASAP1 inh, ARFGAP1 inh) | Rin1-Abl confirm 52.2 | GFP quench-1 inactive | GFP quench dose inactive | GFP quench-2 inactive
C=CCN=C1NC(c2ccccc2C(F)(F)F)C(C(=O)OC)=C(C)N1Cc1ccc(C(F)(F)F)cc1 (stereo not given)	none (no result: Rin1 Abl inh)
Cc1c(C(=O)NCC(c2ccco2)N(C)C)oc2c(Cl)cccc12 (stereo not given)	Rin1 Abl inh 38.9 | Rin1-Abl confirm 46.8 | GFP quench-1 inactive | GFP quench dose inactive | GFP quench-2 inactive
COc1ccc(C2N(C(=O)c3ccccc3)CCN2C(=O)c2ccc(C)cc2)cc1 (stereo not given)	none
CC(=O)NS(=O)(=O)c1ccc(NS(=O)(=O)c2ccc(F)cc2)cc1	Rin1 Abl inh 5.8 | Rin1-Abl confirm inactive | GFP quench-1 inactive
CCC(C)n1c(NC(=O)c2ccccc2)c(C#N)c2nc3ccccc3nc21 (stereo not given)	Rin1 Abl inh 13.5 | Rin1-Abl confirm inactive | GFP quench-1 inactive
CC(=O)Nc1ccc(S(=O)(=O)N2CCC(C(=O)NCCC(=O)Nc3nccs3)CC2)cc1	Rin1 Abl inh 11.2 | Rin1-Abl confirm inactive | GFP quench-1 inactive
COc1ccccc1N(C(=O)c1snc(C(N)=O)c1N)C(C(=O)NCc1ccccc1)c1ccc(O)cc1 (stereo not given)	Rin1 Abl inh 22 | Rin1-Abl confirm 23 | GFP quench-1 inactive | GFP quench dose inactive
COC(=O)C1=C(O)/C(=C\c2ccc(CNS(=O)(=O)c3ccc(Cl)cc3)o2)N=C1C	none
COc1ccc2c(C)c(Cl)c(=O)oc2c1	none
CN[C@H]1C[C@H]2c3[nH]c4c(-c5ccc6c(c5)OCO6)cccc4c3CCN2C(=O)[C@H]1[C@H](C)O	none (no result: Rin1 Abl inh)
Oc1ccc(CN2CCc3ccccc3C2)c2cccnc12	Rin1 Abl inh 27.8 | Rin1-Abl confirm 7.6 | GFP quench-1 inactive
CCCCc1c(-c2ccccc2OC)ncn1C1CCCCC1	none (no result: Rin1 Abl inh)
Nc1nc2c(ncn2[C@@H]2O[C@H](C(=O)N[C@@H](Cc3ccccc3)C(=O)NCc3ccc4c(c3)OCO4)[C@@H](O)[C@H]2O)c(=O)[nH]1	none (no result: Rin1 Abl inh)
CCOc1ncccc1C(=O)OC(C)C(=O)Nc1ccc(Cl)cn1 (stereo not given)	Rin1 Abl inh 8.2 | Rin1-Abl confirm inactive | GFP quench-1 inactive
COc1ccccc1C(=O)N=C1NC(=O)CC2C(=O)NCCN12 (stereo not given)	Rin1 Abl inh 8.8 | Rin1-Abl confirm inactive | GFP quench-1 inactive
CCOC(=O)C1=CCN(S(=O)(=O)c2ccc(Br)cc2)C1c1cccc(Cl)c1 (stereo not given)	none (no result: Rin1 Abl inh)
CC[C@]12c3[nH]c4ccc(OC)cc4c3CCN1C(=O)C(CC(=O)NCCc1ccccn1)C[C@@H]2C(=O)N1CCN(C(=O)c2ccco2)CC1 (stereo not given in full)	Rin1 Abl inh 16 | Rin1-Abl confirm inactive | GFP quench-1 inactive
Nc1ncc(-c2ccc(F)cc2)nc1N1CCN(CCO)CC1	none
Nc1c(N(Cc2ccccc2)C(=O)CCc2ccccc2)c(=O)[nH]c(=O)n1Cc1ccccc1	Rin1 Abl inh 9.8 | Rin1-Abl confirm inactive | GFP quench-1 inactive
OCC1(Cc2cccc(F)c2)CCN(Cc2cccc3nccnc23)CC1	none
COc1ccc(CCC(=O)Nc2c(-c3ccc(N(C)C)cc3)[nH][nH]c2=O)cc1	ASAP1 inh 49, Rin1 Abl inh 32 | Rin1-Abl confirm 40 | GFP quench-1 inactive | GFP quench dose inactive
Cc1ccc(NC2CCCN(C(=O)CN3C(=O)c4ccccc4C3=O)C2)cc1C (stereo not given)	Rin1 Abl inh 9.8 | Rin1-Abl confirm inactive | GFP quench-1 inactive
COC(=O)c1sccc1NC(=O)COc1ccccc1Cl	Rin1 Abl inh 7.4 | Rin1-Abl confirm inactive | GFP quench-1 inactive
CCCCn1c(NC(=O)c2ccccc2)c(C#N)c2nc3ccccc3nc21	Rin1 Abl inh 12.3 | Rin1-Abl confirm inactive | GFP quench-1 inactive
Cc1[nH]c2ccccc2c1CC(=O)Nc1ccc(Oc2cccnc2)cc1	none (no result: Rin1 Abl inh)
CC1=Nc2ccccc2NC(=O)C1Sc1nnc(C)s1 (stereo not given)	Rin1 Abl inh 6.4 | Rin1-Abl confirm inactive | GFP quench-1 inactive
O=C(NCCc1ccccc1Cl)[C@@H]1CCCN1C(=O)[C@@H](NC(=O)N1CCOCC1)c1ccccc1	none (no result: Rin1 Abl inh)
O=C1N(c2cccc(Cl)c2)C(c2ccc(Cl)cc2)N2CCCN12 (stereo not given)	Rin1 Abl inh 11.1 | Rin1-Abl confirm 17.8 | GFP quench-1 inactive | GFP quench dose inactive
Cc1cc(O)cc(=O)n1-c1cccc([N+](=O)[O-])c1	none (no result: Rin1 Abl inh)
C=C(C)C(=O)Nc1cccc(C2=NOC3(C2)C[C@@H](C(N)=O)N(C(=O)c2cc([N+](=O)[O-])cc([N+](=O)[O-])c2C)C3)c1 (stereo not given in full)	none
O=C(Cc1ccc(NC(=O)C2CCN(C(=O)c3ccccc3)CC2)cc1)Nc1ccc(C(=O)N2CCOCC2)cc1	Rin1 Abl inh 36.2 | Rin1-Abl confirm 36.9 | GFP quench-1 inactive | GFP quench dose inactive | GFP quench-2 inactive
CC1(Cc2ccc(C(F)(F)F)o2)C(=O)Nc2cc(-c3ccc(F)cc3F)ccc21 (stereo not given)	none
CCCC(=O)Nc1nc(-c2ccc3c(c2)OCCO3)cs1	none
CC1=CC2C3C(=O)N(c4ccccc4)C(=O)C3C1C(=O)C2(O)C(C)C (stereo not given)	none (no result: Rin1 Abl inh)
NC(=O)[C@@H]1CCCN1C(=O)c1cc(COc2ccc3c(c2)CCCC3)on1	Rin1 Abl inh 6.1 | Rin1-Abl confirm inactive | GFP quench-1 inactive
COc1ccc2ccccc2c1CN1CCN(c2ncc(Cc3ccccc3)cn2)CC1	none (no result: Rin1 Abl inh)
CCCc1nc2nc(C)c(NS(=O)(=O)c3ccc(CC(C)C)cc3)c(=O)n2[nH]1	none
COC(=O)C1=C(C)N(Cc2ccccc2C(F)(F)F)C(=NCc2ccc(OC)cc2)NC1c1ccc(C(F)(F)F)cc1 (stereo not given)	none (no result: Rin1 Abl inh)
N#Cc1ccsc1NC(=O)CN1CCN(c2ccccc2)CC1	none
CC12CCC(=O)N1C(C(=O)N1CCN(S(=O)(=O)c3ccc(Br)cc3Cl)CC1)CS2 (stereo not given)	Rin1 Abl inh 18.6 | Rin1-Abl confirm 17.4 | GFP quench-1 inactive | GFP quench dose inactive
O=C(CSC1=NNC(c2ccccn2)S1)Nc1cccc(Cl)c1 (stereo not given)	none

From PubChem BioAssay
